Source: ChEMBL document CHEMBL1130159, “Chlorogenic acid and synthetic chlorogenic acid derivatives: novel inhibitors of hepatic glucose-6-phosphate translocase” (J Med Chem, 1997)

Species on record: Rattus norvegicus
Assay: Percent inhibition against glucose-6-phosphate hydrolysis in highly intact microsomal preparations obtained from livers of 20-h fasted rats at 1 mM
Format: functional, microsomes
Conditions: Liver, Microsome
How it was run: (§1)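 Intact microsomes from 20-h-fasted male Wistar rat liver; 100 μg protein incubated 10 min at 22 °C with 1 mM glucose 6-phosphate in pH 7.0 sucrose/HEPES buffer, ≤1.25% methanol. Released phosphate measured colorimetrically at 630 nm after background subtraction. Percent inhibition versus vehicle control; representative of at least two independent experiments.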

Row | Compound | inhibition
1 | COC(=O)[C@]1(O)C[C@@H](O)[C@@H](O)[C@H](OC(=O)/C=C/c2ccc(O)c(O)c2)C1 | 50%
2 | O=C(/C=C/c1ccc(O)cc1)O[C@@H]1C[C@H](C(=O)O)CC[C@H]1O | 20%
3 | O=C(/C=C/c1ccc(O)c(O)c1)O[C@@H]1C[C@@](O)(C(=O)O)[C@H](O)[C@@H](O)[C@H]1O | 10%
4 | CCO[C@@]1(C(=O)O)C[C@@H](O)[C@@H](O)[C@H](OC(=O)/C=C/c2ccc(O)cc2)C1 | 38%
5 | O=C(/C=C/c1ccc(O)cc1)N[C@@H]1CC(C(=O)O)=C[C@@H](O)[C@H]1O | 15%
6 | O=C(/C=C/c1ccc(O)cc1)O[C@@H]1C[C@](O)(C(=O)O)[C@@H](O)[C@@H](O)[C@H]1O | 30%

Species on record: Rattus norvegicus
Assay: Percent inhibition against glucose-6-phosphate hydrolysis in highly intact microsomal preparations obtained from livers of 20-h fasted rats at 0.23 mM
Format: functional, microsomes
Conditions: Liver, Microsome
How it was run: as §1

Row | Compound | inhibition
7 | O=C(/C=C/c1ccc(O)cc1)O[C@@H]1C[C@H](C(=O)O)C[C@@H](O)[C@H]1O | 50%

Species on record: Rattus norvegicus
Assay: Percent inhibition against glucose-6-phosphate hydrolysis in highly intact microsomal preparations obtained from livers of 20-h fasted rats at 0.25 mM
Format: functional, microsomes
Conditions: Liver, Microsome
How it was run: as §1

Row | Compound | inhibition
8 | O=C(/C=C/c1ccc(O)cc1)O[C@@H]1CC(C(=O)O)=C[C@@H](O)[C@H]1O | 50%

Test system: not listed separately
Assay: Inhibition glucose-6-phosphate hydrolysis in highly intact microsomal preparations obtained from livers of 20-h fasted rats.
Format: functional, microsomes, Rattus norvegicus, Liver, Microsome
Conditions: not given
How it was run: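 Male Wistar rats (160-180 g), fasted 20 h; liver microsomes by differential centrifugation, intactness usually above 97% (1 mM mannose 6-phosphate). 100 μg protein, 1 mM glucose 6-phosphate, 250 mM sucrose/50 mM HEPES pH 7.0, 10 min, 22 °C, compound 0.1-1000 μM (MeOH stock). Phosphate read at 630 nm, background-corrected; IC50 by nonlinear least-squares; at least two experiments.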

Row | Compound | IC50
9 | O=C(CCc1ccc(O)c(O)c1)O[C@@H]1C[C@](O)(C(=O)O)C[C@@H](O)[C@H]1O | 680 µM
10 | CO[C@@]1(C(=O)O)C[C@@H](O)[C@@H](O)[C@H](OC(=O)/C=C/c2ccc(O)cc2)C1 | 280 µM
11 | O=C(/C=C/c1ccc(O)c(O)c1)O[C@@H]1C[C@](O)(C(=O)O)C[C@@H](O)[C@H]1O [CHLOROGENIC ACID] | 230 µM
12 | O=C(/C=C/c1cccnc1)O[C@@H]1C[C@](O)(C(=O)O)C[C@@H](O)[C@H]1O | > 1000 µM
13 | O=C(/C=C/c1ccsc1)O[C@@H]1C[C@](O)(C(=O)O)C[C@@H](O)[C@H]1O | 380 µM
14 | O=C(/C=C/c1ccc(O)c(O)c1O)O[C@@H]1C[C@](O)(C(=O)O)C[C@@H](O)[C@H]1O | 310 µM
15 | O=C(/C=C/c1ccc(O)cc1)O[C@@H]1C[C@](O)(C(=O)O)C[C@@H](O)[C@H]1O | 250 µM

Now from value to molecule:

Row | IC50 | Compound
16 | 230 µM | C#CCO[C@@]1(C(=O)O)C[C@@H](O)[C@@H](O)[C@H](OC(=O)/C=C/c2ccc(O)cc2)C1
17 | 190 µM | O=C(/C=C/c1ccc(O)cc1)O[C@@H]1C[C@](OCc2ccccc2)(C(=O)O)C[C@@H](O)[C@H]1O
18 | 110 µM | O=C(/C=C/c1ccc(O)cc1)O[C@@H]1C[C@](OCc2cccs2)(C(=O)O)C[C@@H](O)[C@H]1O
19 | 85 µM | O=C(/C=C/c1ccc(O)cc1)O[C@@H]1C[C@](OCCCCc2ccc(Cl)cc2)(C(=O)O)C[C@@H](O)[C@H]1O
20 | 47 µM | COc1cccc(CO[C@@]2(C(=O)O)C[C@@H](O)[C@@H](O)[C@H](OC(=O)/C=C/c3ccc(O)cc3)C2)c1
21 | 41 µM | CC(C)CCC(=O)O[C@@H]1C[C@](OCCCc2ccc(Cl)cc2)(C(=O)O)C[C@@H](O)[C@H]1O
22 | 31 µM | O=C(/C=C/c1ccc(O)cc1)O[C@@H]1C[C@](OCCCc2ccccc2)(C(=O)O)C[C@@H](O)[C@H]1O
23 | 21 µM | O=C(/C=C/c1ccc(O)cc1)O[C@@H]1C[C@](OCc2ccc(-c3ccccc3)cc2)(C(=O)O)C[C@@H](O)[C@H]1O
24 | 12 µM | O=C(COc1ccccc1)O[C@@H]1C[C@](OCCCc2ccc(Cl)cc2)(C(=O)O)C[C@@H](O)[C@H]1O
25 | 8.9 µM | O=C(O[C@@H]1C[C@](OCCCc2ccc(Cl)cc2)(C(=O)O)C[C@@H](O)[C@H]1O)C1CCCCC1
26 | 4.5 µM | O=C(O[C@@H]1C[C@](OCCCc2ccc(Cl)cc2)(C(=O)O)C[C@@H](O)[C@H]1O)c1snnc1-c1ccccc1
27 | 2.5 µM | O=C(/C=C/c1ccc(O)cc1)O[C@@H]1C[C@](OCCCc2ccc(Cl)cc2)(C(=O)O)C[C@@H](O)[C@H]1O
28 | 1.3 µM | C=Cc1ccc(C(=O)O[C@@H]2C[C@](OCCCc3ccc(Cl)cc3)(C(=O)O)C[C@@H](O)[C@H]2O)cc1
